Test results reported in article PMC2614345 (Toxicology and applied pharmacology, 2008).
Like-named read-outs stand apart in the source and are kept apart here.

How the values were obtained:
[1] = 25 mg/kg DAPM, ref Dugas et al., 2001, cited from earlier work
[2] = Biliary excretion of DAPM metabolites; format: in vivo, Sprague Dawley rats; settings: for biliary excretion, male compared to female rats: AUC analysis, 25 and 50 mg/kg DAPM; for AUC for DAPM metabolite elimination in the bile, Females: female rats; for AUC for DAPM metabolite elimination in the bile, Females / AUC for DAPM metabolite elimination in the bile, Males: bile collected 6 h, mean ± SEM, n=4–6; for AUC for DAPM metabolite elimination in the bile, Males: male rats
Method in brief: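 Sprague Dawley rats of both sexes (12–15 wk) under pentobarbital, with biliary, duodenal and peritoneal cannulas and duodenal taurocholate infusion; 1 h basal bile. Gavage of [14C]-test compound, 25 or 50 mg/kg in 35% ethanol, 2 mL/kg. Bile taken for 6 h in 15-min fractions, deproteinized, then C18 HPLC with UV 254 nm and radioisotope detection. Per-rat nmol-versus-time AUC; group mean ± SEM, n=4–6; two-way ANOVA.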

rats = settings: ref Dugas et al., 2001, cited from earlier work

| SMILES | maximum rate of biliary excretion of metabolite ([1]; female rats, maximum at 45 min) | maximum rate of biliary excretion of metabolite ([1]; male rats, maximum at 15 min) | biliary excretion, male compared to female rats [2] | AUC for DAPM metabolite elimination in the bile, Females ([2]; DAPM 25 mg/kg by gavage) [nmol·h] | AUC for DAPM metabolite elimination in the bile, Females ([2]; DAPM 50 mg/kg by gavage) [nmol·h] | AUC for DAPM metabolite elimination in the bile, Males ([2]; DAPM 25 mg/kg by gavage) [nmol·h] | AUC for DAPM metabolite elimination in the bile, Males ([2]; DAPM 50 mg/kg by gavage) [nmol·h] | threshold dose for observing injury (rats; female rats) [mg/kg] | threshold dose for observing injury (rats; male rats) [mg/kg] |
| --- | --- | --- | --- | --- | --- | --- | --- | --- | --- |
| Nc1ccc(Cc2ccc(N)cc2)cc1 [DAPM, 4,4’-Methylenedianiline] | ~ 9 µg/min*kg | ~ 18 µg/min*kg | biliary excretion in males was likewise greater than that in female rats | 29 ± 14 | 67 ± 31 | 155 ± 22 | 176 ± 74 | 25 | 50 |
| CC(=O)Nc1ccc(Cc2ccc(N)cc2)cc1 [Metabolite M5, N-acetyl-DAPM] |  |  | greater in male compared to female rats | 39 ± 13 | 132 ± 70 | 175 ± 11 | 259 ± 86 |  |  |
